For series [1], the system named is L. infantum MHOM/TN/80/IPT1 promastigotes. Put plainly: L. infantum promastigotes viability assay. It is filed as cell-based, Leishmania infantum. Particulars: 72 h; for inhibition at 20 µM: read-out: Percentage of inhibition at 20 μM, L. infantum MHOM/TN/80/IPT1. In a few lines:
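Late log/stationary promastigotes were seeded in RPMI-PY at 2.5 × 10^6/mL. They were treated 72 h at 26 °C with 1:2 or 2:3 dilutions from 20 to 0.31 μM, with DMSO vehicle control, in duplicate. MTS/PMS was added at 26 °C until formazan formed, then A492 was read. Growth inhibition is relative to DMSO. IC50 from a normalized-response nonlinear fit with unconstrained Hill slope. Mean and 95% CI, ≥3 independent experiments.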

Series [2] is described as follows: Cytotoxicity assay. The format is cell-based, human. The note with it: human, PMA-differentiated THP-1 cells (macrophage-like). The procedure, abridged:
(§1)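 THP-1 (RPMI-1640, 10% FBS; 5 × 10^6 cells/mL) were PMA-differentiated (20 ng/mL, 48 h). DH82 (EMEM, 15% FBS; 2 × 10^5/well) were attached overnight. Both were exposed 72 h at 37 °C to 2, 10, 20, 80 and 200 μM, with DMSO control, in duplicate. Read-out was MTS/PMS A492, with % inhibition at 200 μM.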

In another series the test system is THP-1 cells. The series is described as follows: Cytotoxicity assay. The format is cell-based, human. Particulars: for THP-1 selectivity index (CC50/IC50): IC50 on L. infantum MHOM/TN/80/IPT1, CC50 72 h. In a few lines: as §1
Series [3] can be described thus: Cytotoxicity assay. The format is cell-based, canine. The note with it: dog, DH82 cells. In a few lines: as §1
The next series relates to DH82 cells. Put plainly: Cytotoxicity assay. The format is cell-based, canine. Particulars: IC50 on L. infantum MHOM/TN/80/IPT1; CC50 72 h. In a few lines: as §1
The mark [4] stands for this setting: Leishmania infantum, read-out: L. infantum MHOM/TN/80/IPT1 IC50 (95% CI), promastigotes, 72 h, MTS.

By CC50 is commonly meant the concentration that lowers cell viability or growth by half. A lower CC50 goes with greater toxicity to the cells.

Each structure is given as a SMILES string. Like-named read-outs stand apart in the source and are kept apart here.

Regarding `CCc1ncn(CC(c2c[nH]c3ccc(C)cc23)c2c[nH]c3ccc(C)cc23)c1C(=O)OC` [2c], in series [1] (setting [4]), the IC50 amounted to 10 µM. The CC50 at 72 h in the series “Cytotoxicity assay [2]” was found to be 38.6 µM; in “Cytotoxicity assay [3]”, 23.5 µM. For the same compound, the “THP-1 selectivity index (CC50/IC50)” value in the series on THP-1 cells was 3.8. In addition, the “DH82 selectivity index (CC50/IC50)” value in the series on DH82 cells stood at 2.3.
With `Cc1cn(CC(c2cn(C)c3ccccc23)c2cn(C)c3ccccc23)nn1` [3b], the IC50 was less than 8 µM in series [1] (setting [4]) and 8.1 µM in series [1] (read-out: L. infantum MHOM/TN/80/IPT1 IC50 (95% CI), promastigotes, MTS). Further, the half-maximal cytotoxic concentration (CC50) at 72 h in the series “Cytotoxicity assay [2]” is more than 200 µM; in “Cytotoxicity assay [3]” it was 31.9 µM. The inhibition at 200 µM with THP-1 cells (Homo sapiens, THP-1, 72 h, read-out: Percentage of inhibition at 200 μM, THP-1) worked out at 33%. For the same compound, in the series with THP-1 cells, the “THP-1 selectivity index (CC50/IC50)” value is more than 25. Besides, in the series on DH82 cells, the “DH82 selectivity index (CC50/IC50)” value was determined as 3.9.
For `COC(=O)c1c(C)ncn1CC(c1c[nH]c2ccc(C)cc12)c1c[nH]c2ccc(C)cc12` [2b], the IC50 in series [1] (setting [4]) worked out at 7.7 µM. Also, the CC50 at 72 h in “Cytotoxicity assay [2]” is 26.9 µM; in “Cytotoxicity assay [3]”, 24.8 µM. In the series on THP-1 cells, the “THP-1 selectivity index (CC50/IC50)” value is reported as 3.5. In the series on DH82 cells, the “DH82 selectivity index (CC50/IC50)” value is 3.2.
In the case of `c1ccc2c(Cc3c[nH]c4ccccc34)c[nH]c2c1` [DIM, 3,3′-diindolylmethane, reference compound], in series [1] (setting [4]), the IC50 was more than 20 µM. Moreover, the inhibition at 20 µM in series [1] (Leishmania infantum) was 10%.
The corresponding values for `CCOC(=O)c1c(C(=O)OC)cn(CC(c2cn(C)c3cc(Br)ccc23)c2cn(C)c3cc(Br)ccc23)c1C` [1d] are more than 20 µM and 11%.
In the case of `CCOC(=O)c1c(C)ncn1CC(c1cn(C)c2ccc([N+](=O)[O-])cc12)c1cn(C)c2ccc([N+](=O)[O-])cc12` [2f], the IC50 in series [1] (setting [4]) turned out to be 4.9 µM. In addition, the CC50 at 72 h in the series “Cytotoxicity assay [2]” was 35.1 µM; in “Cytotoxicity assay [3]”, more than 200 µM. Also, in the series on THP-1 cells, the “THP-1 selectivity index (CC50/IC50)” value is reported as 7.2. In addition, the “DH82 selectivity index (CC50/IC50)” value in the series with DH82 cells is given as more than 41.
For the compound `CCCCCCCCCCCCCCCCOP(=O)([O-])OCC[N+](C)(C)C` [Milt, miltefosine, reference compound], the IC50 in series [1] (setting [4]) was 2.9 µM. Besides, the cytotoxic concentration (CC50) at 72 h in “Cytotoxicity assay [2]” was determined as 27.8 µM; in the series “Cytotoxicity assay [3]”, 95.9 µM. Moreover, the “THP-1 selectivity index (CC50/IC50)” value with THP-1 cells is given as 9.8. In addition, the “DH82 selectivity index (CC50/IC50)” value in the series on DH82 cells is recorded as 33.6.
For the compound `N=C(N)c1ccc(OCCCCCOc2ccc(C(=N)N)cc2)cc1` [Pent, pentamidine, reference compound], in series [1] (setting [4]), the IC50 was 2.6 µM. Besides, the CC50 at 72 h stood at 103 µM in the series “Cytotoxicity assay [2]” and 10.6 µM in “Cytotoxicity assay [3]”.
Regarding `COC(=O)c1c(C)ncn1CC(c1cn(C)c2ccccc12)c1cn(C)c2ccccc12` [2e], in series [1] (setting [4]), the IC50 turned out to be 4.9 µM. In addition, the half-maximal cytotoxic concentration (CC50) at 72 h turned out to be 55.4 µM in “Cytotoxicity assay [2]” and 24.3 µM in “Cytotoxicity assay [3]”. For the same compound, the “THP-1 selectivity index (CC50/IC50)” value in the series with THP-1 cells was found to be 11.3. For the same compound, in the series with DH82 cells, the “DH82 selectivity index (CC50/IC50)” value was determined as 5.0.
Take `Cc1cn(CC(c2c[nH]c3ccccc23)c2c[nH]c3ccccc23)nn1` [3a]: the IC50 in series [1] (setting [4]) is more than 20 µM. Moreover, in series [1] (Leishmania infantum), the inhibition at 20 µM turned out to be 22%.
For the compound `COC(=O)c1c(C)ncn1CC(c1c[nH]c2ccccc12)c1c[nH]c2ccccc12` [2a], in series [1] (setting [4]), the IC50 stood at 10 µM. For the same compound, the CC50 at 72 h in the series “Cytotoxicity assay [2]” stood at 37.9 µM; in the series “Cytotoxicity assay [3]”, 35.3 µM. Moreover, in the series with THP-1 cells, the “THP-1 selectivity index (CC50/IC50)” value worked out at 3.8. Also, the “DH82 selectivity index (CC50/IC50)” value in the series with DH82 cells is 3.5.
The corresponding values for `C[C@@H]1[C@H](O)[C@@H](C)/C=C/C=C/C=C/C=C/C=C/C=C/C=C/[C@H](O[C@@H]2O[C@H](C)[C@@H](O)[C@H](N)[C@@H]2O)C[C@@H]2O[C@](O)(C[C@@H](O)C[C@@H](O)[C@H](O)CC[C@@H](O)C[C@@H](O)CC(=O)O[C@H]1C)C[C@H](O)[C@H]2C(=O)O` [Amph B, amphotericin B, reference compound] are 0.064 µM, 2.8 µM, more than 200 µM, 45.8 and more than 3333.
The like results for `COC(=O)c1c(C)ncn1CC(c1c[nH]c2cc(Br)ccc12)c1c[nH]c2cc(Br)ccc12` [2d] were, in that order, 8.5 µM, 15.4 µM, 18.9 µM, 1.8 and 2.2.
With `CCOC(=O)c1cn(CC(c2cn(C)c3ccc(C)cc23)c2cn(C)c3ccc(C)cc23)c(C)c1C(=O)OC` [1c], the IC50 in series [1] (setting [4]) was more than 20 µM. Also, the inhibition at 20 µM in series [1] (Leishmania infantum) was 43%.

The record behind these values is paper PMC8717589 (ACS Omega, 2021).
